Compound activity (PubChem BioAssay)
CSN inh – inhibitors of CSN-mediated cullin deneddylation, primary screen, biochemical, fluorescence polarization, uHTS; COP9 signalosome complex subunit 5 (Homo sapiens), Q92905; Purified CSN, SCF-Nedd8-OG deneddylation; inhibition, % at 12.5 µM; hit rate 0.38% among 360,000; AID 651999, 2013;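 active = pattern-corrected inhibition above about 35%, with an unprinted fluorescence ratio check between 0.5 and 1.5, limit read from the data, passing the limit was not always enough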;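 also: 0% = enzyme with substrate and 100% = substrate without enzyme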
Target sequence (Q92905 whole entry, looked up, one chain of several): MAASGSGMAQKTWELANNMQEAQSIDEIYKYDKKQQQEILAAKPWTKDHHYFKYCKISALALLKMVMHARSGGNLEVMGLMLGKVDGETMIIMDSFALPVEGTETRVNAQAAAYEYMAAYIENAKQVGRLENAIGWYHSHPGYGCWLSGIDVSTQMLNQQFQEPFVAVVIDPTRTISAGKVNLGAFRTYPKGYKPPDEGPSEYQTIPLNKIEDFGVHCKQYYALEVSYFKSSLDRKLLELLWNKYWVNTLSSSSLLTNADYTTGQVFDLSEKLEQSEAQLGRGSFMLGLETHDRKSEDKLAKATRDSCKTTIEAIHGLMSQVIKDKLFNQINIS
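Material: human Csn5 produced in HEK293T cells; Input: enzyme 0.24 nM; Reagent: SCFSkp2-Nedd8OG substrate at 10 nM final; Dosing: 12.5 µM compound; Incubation: 90 min reaction at room temperature; Detection: fluorescence polarization of the substrate; Evaluation: % inhibition of substrate cleavage by Csn5; Control set: substrate-only high control, full reaction low control.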
Exocytosis inh – LAMP-1 surface exposure blockers, TALL-104 cells – cell-based, flow cytometry, MLPCN library, primary screen; inhibition, % at 10 µM; hit rate 0.66% among 360,000; TALL-104 LAMP-1 surface exposure; cells stimulated with thapsigargin and PMA;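 active = inhibition above about 55%, limit read from the data; inconclusive = no clear call, values can overlap the other calls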
Myeloid diff MLP – induction of myeloid progenitor differentiation, primary screen, cell-based, flow cytometry, MLPCN library; ER-HoxA9 myeloid progenitors, lysozyme-GFP differentiation; calls only at 10 µM; hit rate 1% among 360,000; AID 624256, 2012;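 active = normalized GFP-positive differentiation at or above the plate's own cutoff, the solvent-only control mean plus 3 SD; inconclusive = no clear call, values can overlap the other calls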;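 also: cells exposed to compound for four days before flow analysis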
HNF4A DNA FP – change in binding of human HNF4A to DNA, primary screen, biochemical, fluorescence polarization, FITC-DNA; Hepatocyte nuclear factor 4-alpha (Homo sapiens), P41235; 1 h; activity change, % at 10 µM; hit rate 0.3% among 360,000; AID 1224865, 2016; in the data active = activity change above about 30%, passing the limit was not always enough
The depositor's hits bear a star; i = inactive; ? = inconclusive; . = no result shown; + = active, no number. Only some compounds are listed: those with a hit (about 2.2% of all), similar ones and a draw of the others.

SMILES | CSN inh | Exocytosis inh | Myeloid diff MLP | HNF4A DNA FP
O=C(Nc1ccccc1F)c1cc(S(=O)(=O)N2CCOCC2)ccc1N1CCOCC1 | -0.9 | -5.0 | i | -2.8
C[C@@H]1CN[C@@H](CCO)/C1=C\c1ccccc1 | -2.3 | -5.0 | i | -2.9
CC1(c2ccc(OC(F)F)cc2)NC(=O)N(CC(=O)NCCC2=CCCCC2)C1=O (centres undefined) | -2.6 | 3.3 | i | 2.4
Cc1ccc2c(c1)C(=C(C#N)C#N)C(=O)N2CCN1CCCCC1 | 5.1 | 56.3* | i | 4.5
O=C(Nc1ccc(Cn2cccn2)cc1)c1ccc(COc2cccc(Br)c2)cc1 | 2.2 | -0.8 | + | 2.8
Cc1cccc(C)c1NC(=O)CSc1nnc(C)n1CC1CCCO1 (centres undefined) | 0.2 | -0.2 | i | 115.2*
Cc1cccc(C)c1NC(=O)CNC(=O)c1ccc(COc2ccccc2)cc1 | -6.1 | 1.4 | i | -1.1
Cc1cc(C)cc(NS(=O)(=O)c2cnc(Cl)c(Cl)c2)c1 | -1.4 | 3.5 | i | 40.3*
CS(=O)(=O)c1ccc(Nc2nc(C(N)c3ccccc3)cs2)cc1 (centres undefined) | 4.8 | -3.8 | i | -1.6
Cc1ccc(-c2nc3cc(NC(=O)C(C)C)ccc3o2)cc1 | -2.6 | -3.0 | + | -1.4
O=C(NC1CC2CCCC(C1)N2S(=O)(=O)c1ccccc1)c1ccco1 (centres undefined) | 3.3 | -1.9 | i | 2.4
NC(=O)c1ccccc1NC(=O)c1ccc2ccccc2c1 | -2.2 | 2.0 | i | -2.0
Cc1ccc(S(=O)(=O)N2C[C@H]3[C@H]4C(=O)N(c5ccccc5)C(=O)[C@H]4CC(=O)[C@H]3[C@@H]2c2ccccc2F)cc1 | 111.0* | -2.5 | i | -3.7
N#Cc1c(-c2ccccc2)cc(-c2ccccc2)[nH]c1=O | 0.5 | -13.0 | i | 1.8
COc1ccc(CNC(=O)C2CCN(S(=O)(=O)N3CCCCC3)CC2)c(OC)c1 | 3.3 | -0.4 | i | -1.4
O=C(c1cc2cc(F)ccc2[nH]1)N1CCC(Cc2ccccc2)CC1 | -1.7 | 51.7 | i | 2.7
N#C/C(=C/C1=C(N2CCOCC2)C(=C/c2ccccc2)/CC1)C(=O)Nc1ccccc1F | 57.6* | 0.3 | + | 83.5
COc1cc(/C=C/C(=O)/C=C(O)/C=C/c2ccc(O)c(OC)c2)ccc1O | 119.4 | 68.8* | i | 116.8*
O=C(NN1C(=O)/C(=C/c2ccc(O)cc2)SC1=S)c1ccccc1O | 101.2 | 10.5 | i | 105.7*
CCCCCC/C=C/c1ccc([C@H]2[C@H]3C=CC[C@@H](C)[C@@H]3C(=O)N2Cc2ccccc2)c(F)c1 | 3.5 | 7.7 | i | -2.1
Cc1ccc(C(=O)CCC(=O)Nc2cccc(C)c2)cc1 | 2.5 | 2.7 | i | 5.9
CC(C)(C)c1ccc(C(=O)N2CCC2(C)C(=O)NCc2cccc3ccccc23)cc1 (centres undefined) | 2.6 | -2.1 | i | 4.0
CCc1nnc(NC(=O)CCC(=O)NC2CCCCCC2)s1 | -2.0 | -1.9 | i | -0.3
COc1ccc2c(C)cc(SCC(=O)N(C)C3CCS(=O)(=O)C3)nc2c1 (centres undefined) | 3.1 | 0.9 | + | 2.4
CCCCCCn1nc(C(=O)N(CCCC)c2c(N)n(CCC)c(=O)[nH]c2=O)c2ccccc2c1=O | 1.9 | 3.1 | i | 0.2
SMILES | CSN inh | Exocytosis inh | Myeloid diff MLP | HNF4A DNA FP
CN(N)c1nc(C(F)(F)F)nc2ccccc12 | -10.5 | 1.3 | + | 2.2
CC(C)OCCCNC(=O)c1c(N)n(/N=C/c2cccs2)c2nc3ccccc3nc12 | 41.1* | -2.3 | i | 4.5
Cc1ccc(N2CCN(C(=O)C(=O)c3ccc(F)c(F)c3)CC2)cc1 | -5.0 | 0.5 | i | 2.1
COCc1cc(CN2CCN(CCc3ccccc3)C(CCO)C2)ccc1OC (centres undefined) | 1.6 | 36.4 | i | -2.6
COc1cc(N2CCCC2)c(OC)cc1/C=C1/NC(=S)NC1=O | 113.8 | -5.8 | + | 152.3
COc1ccc(Cl)cc1NC(=O)CN(C)C1CCCCC1 | -1.7 | 0.4 | i | 1.1
Cc1ccc2c(c1)N(C)/C(=C/c1cccc[n+]1CCO)S2 | 1.0 | 15.8 | + | 1.4
COc1cc(/C=C(\C#N)C(=O)c2c[nH]c3ccccc23)cc(OC)c1O | 165.9 | -0.5 | i | 83.8*
CCN(CC(=O)NCc1ccc(F)cc1)CC(=O)Nc1ccccc1-c1ccccc1 | -1.5 | 5.0 | + | -1.5
